Experimental data of several laboratories.
Lines come from different studies, so protocols differ.
SLC6A3: Sodium-dependent dopamine transporter (SLC6A3, Homo sapiens, UniProt Q01959)
PDE10A: cAMP and cAMP-inhibited cGMP 3',5'-cyclic phosphodiesterase 10A (PDE10A, Homo sapiens, UniProt Q9Y233)
DRD3: D(3) dopamine receptor (DRD3, Homo sapiens, UniProt P35462)

target | assay | setting | inhibition [%] | Structure (SMILES)
SLC6A3 | ligand displacement, radioligand | 10 µM | 9 | O[C@@H]1[C@H](O)[C@@H]2C[C@@H]2[C@H]1n1cnc2c(NCCC3CC3)nc(I)nc21
PDE10A | enzyme activity, inhibitor, FP | 0.1 µM | 63 | COc1cc2ncnc(Cc3cccc(-c4ccccc4)c3)c2cc1OC
SLC6A3 | ligand displacement, radioligand | 10 µM | 23 | CCOC(=O)[C@@]12C[C@@H]1[C@@H](n1cnc3c(NCCCCCCc4ccccc4)nc(C#Cc4ccc(Cl)s4)nc31)[C@H](O)[C@@H]2O
PDE10A | enzyme activity, inhibitor, FP | 0.1 µM | 22 | COc1ccc2c(Cc3ccc(OC)c(OC)c3)ncnc2c1
SLC6A3 | ligand displacement, radioligand | 10 µM | 25 | CCOC(=O)[C@@]12C[C@@H]1[C@@H](n1ccc3c(NCCCCCCCc4ccccc4)nc(C#Cc4ccccc4)nc31)[C@H](O)[C@@H]2O
PDE10A | enzyme activity, inhibitor, FP | 0.1 µM | 54 | COc1cc2ncnc(Cc3cccc(-c4ccccc4)c3C)c2cc1OC
SLC6A3 | ligand displacement, radioligand | 10 µM | 89 | CCOC(=O)[C@@]12C[C@@H]1[C@@H](n1cnc3c(Nc4ccccc4)nc(C#Cc4ccc(Cl)s4)nc31)[C@H](O)[C@@H]2O
PDE10A | enzyme activity, inhibitor, FP | 0.1 µM | 85 | COc1ccc(-c2cccc(Cc3ncnc4cc(OC)c(OC)cc34)c2)cc1OC
Peroxisome proliferator-activated receptor gamma (PPARG, Homo sapiens, UniProt P37231) | cell-free assay, TR-FRET | 1 µM | 3.65 | CN(C)CCOC(=O)COc1ccc(Cl)cc1
DRD3 | ligand displacement, radioligand | 10 µM | < 50 | NC/C(=C\F)COc1cccc(Cn2c(=S)[nH]c(=O)c3[nH]cnc32)c1
PDE10A | enzyme activity, inhibitor, FP | 0.1 µM | 0 | c1ccc(-c2cccc(Cc3nccc4ccccc34)c2)cc1
SLC6A3 | ligand displacement, radioligand | 10 µM | 19 | CCOC(=O)[C@@]12C[C@@H]1[C@@H](n1cnc3c(NCCCCc4ccccc4)nc(I)nc31)[C@H](O)[C@@H]2O
Angiotensin-converting enzyme (ACE, Homo sapiens, UniProt P12821) | enzyme activity, inhibitor | 1.4 mM | 47.2 | CC(C)C[C@H](NC(=O)[C@@H](NC(=O)[C@@H](NC(=O)[C@@H]1CCCN1C(=O)[C@@H](N)CCC(=O)O)C(C)C)[C@@H](C)O)C(=O)N[C@H](C(=O)O)[C@@H](C)O
Ephrin type-B receptor 4 (EPHB4, Homo sapiens, UniProt P54760) | cell-free assay, inhibitor | 0.1 µM | -4.58 | Cc1cc(O)c(-c2ccc([C@@H](C)CN(C)C)cc2)c2c1[nH]c(=O)c1sccc12
SLC6A3 | ligand displacement, radioligand | 10 µM | 75 | CNC(=O)[C@@]12C[C@@H]1[C@@H](n1cnc3c(NCc4cccc(Cl)c4)nc(C#Cc4ccc(Cl)s4)nc31)[C@H](O)[C@@H]2O
DRD3 | ligand displacement, radioligand | 10 µM | 0 | CCN1/C(=C/C(C)=O)Sc2ccc(F)cc21
PDE10A | enzyme activity, inhibitor, FP | 0.1 µM | 6 | c1ccc2c(Cc3ccc4cnn(C5COC5)c4c3)nccc2c1
Dual specificity protein kinase CLK4 (CLK4, Homo sapiens, UniProt Q9HAZ1) | enzyme activity, inhibitor | 0.2 µM | 53.5 | C#Cc1cc(-c2cc(Nc3nc(N[C@@H](C)c4ccc(F)cn4)ncc3Cl)n[nH]2)ccc1C=O
